Screens deposited in PubChem BioAssay by several laboratories.
Most compounds without a hit are left out; they make up all but 2.6% or so of the library.
Rev-erbA mod: modulates human Rev-erb alpha binding to DNA. P20393. Rev-erbα–FITC-DNA binding, fluorescence polarization, 90 min. activity, % at 10 µM. hit rate 0.79% among 370,000;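 active = activity above about 14%, limit read from the data; passing the limit was not always enough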
Target sequence (P20393 whole entry, looked up): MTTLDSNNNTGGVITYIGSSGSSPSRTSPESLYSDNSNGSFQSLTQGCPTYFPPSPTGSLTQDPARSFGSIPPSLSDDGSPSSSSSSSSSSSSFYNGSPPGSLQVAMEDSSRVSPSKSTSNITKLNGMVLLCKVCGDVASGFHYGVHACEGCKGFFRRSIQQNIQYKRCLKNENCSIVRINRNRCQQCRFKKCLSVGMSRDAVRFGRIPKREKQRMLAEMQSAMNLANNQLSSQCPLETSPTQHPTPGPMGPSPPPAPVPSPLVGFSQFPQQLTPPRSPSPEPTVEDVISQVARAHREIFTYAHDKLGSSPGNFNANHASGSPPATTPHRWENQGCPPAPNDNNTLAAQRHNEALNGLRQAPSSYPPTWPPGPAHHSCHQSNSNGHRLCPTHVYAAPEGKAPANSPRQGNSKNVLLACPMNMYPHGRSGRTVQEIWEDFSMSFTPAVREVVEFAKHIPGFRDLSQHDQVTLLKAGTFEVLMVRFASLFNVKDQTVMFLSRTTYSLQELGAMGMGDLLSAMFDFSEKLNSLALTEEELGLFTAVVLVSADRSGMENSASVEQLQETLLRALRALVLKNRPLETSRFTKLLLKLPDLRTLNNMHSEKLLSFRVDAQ
NR2E3 ag-1: agonists of human nuclear receptor NR2E3. AID 2300. GST-NR2E3/biotin-RetCOR TR-FRET, 1536-well. hit rate 0.12% among 320,000. Q9Y5X4. inhibition of corepressor binding, % at 4.78 µM;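 active = percent inhibition above the cutoff of mean plus 3 SD of all tested compounds, set per screening campaign, cut at about 20% in these data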
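System: GST-NR2E3 and biotin-RetCOR proteins; probe or stimulus: 7 nM biotin-RetCOR; doses: compound at 4.8 µM, single dose; schedule: Compound–protein incubation for 5 h at 4 °C; detection: time-resolved FRET; read-out: percent inhibition; controls: biotin wells as high control, 0.6% DMSO wells as low control; format: 1536-well plates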
rCAG binder: r(CAG) repeat RNA binding; TO-PRO-1 dye displacement fluorescence; inhibition, % at 3 µM; hit rate 1.3% among 370,000; AID 651821;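 active = inhibition above the plate cutoff, the mean of all test compounds on that plate plus 3 SD, cut at about 35% in these data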;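 note: higher means more dye released from RNA so lower well fluorescence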
NR2E3 ag-2: human photoreceptor-specific nuclear receptor agonism; Q9Y5X4; hit rate 0.35% among 360,000; AID 602229; inhibition of corepressor binding, % at 3.98 µM; CHO-S Gal4-NCOR/VP16-NR2E3 two-hybrid, luciferase;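 active = inhibition above the mean of all tested compounds plus 3 SD, cut at about 70% in these data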;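 note: higher means lower luciferase signal from less NR2E3 corepressor binding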
PG9 binder: small molecules binding HIV-1 gp120 antibody PG9; TR-FRET gp120-PG9 antibody binding; inhibition, % at 6.7 µM; hit rate 0.43% among 360,000; AID 624416; in the data active = inhibition above about 8.5%
Rev-erbA confirm: confirmation of modulators of human Rev-erb alpha DNA binding. shares compounds with Rev-erbA mod. Rev-erb alpha FITC-DNA binding, fluorescence polarization, 90 min. activation, % at 25 µM. hit rate 61% among 3,000. AID 1259319;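 active = activation at or above a set limit, or at least 3 SD above the negative control mean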
RORg counter: counter-screen for Rev-erb alpha modulators: RORgamma DNA binding. shares compounds with Rev-erbA mod. purified RORgamma protein-FITC-DNA binding, fluorescence polarization. IC50, µM. hit rate 8% among 910;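 active = Compounds whose fitted half-maximal concentration for disrupting protein-DNA binding is below 10 micromolar; the record names Rev-erb in its text, so the target is in doubt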
A number is an active result; n = inactive; x = no result shown; ! = repeats disagree.

SMILES | Rev-erbA mod | NR2E3 ag-1 | rCAG binder | NR2E3 ag-2 | PG9 binder | Rev-erbA confirm | others
N#Cc1ccc(-c2cccnc2)nc1SCc1ccc(Cl)c(Cl)c1 | n | x | n | n | n | x
Cc1cccc2cc(C#N)c(SCC#N)nc12 | 63 | n | n | n | n | 53 | RORg counter=n
CC(=O)c1ccc2cc3c(cc2c1)OCO3 | n | x | n | n | n | x
O=[N+]([O-])c1ccccc1N=Nc1ccc(O)cc1O | 32 | x | n | n | n | 17
CC(C)(C)NC(=O)C(C1CC1)n1c(-c2ccccc2)nc2ccccc21 (stereo not given) | n | x | n | x | n | x
Cc1ccc(C(=O)Nc2nnc(S(=O)(=O)N3CCN(c4ccc(F)cc4)CC3)s2)cc1 | n | n | n | n | n | x
COc1cc(CCC(=O)OCC(=O)NCC2CCCCC2)cc(OC)c1OC | 16 | n | n | n | n | n
COC(=O)C1CCN(C(=O)Cn2nnc(-c3cccc(F)c3)n2)CC1 | n | n | n | n | n | x
COc1cc(C(=O)Nc2ccc3c(c2)Cc2ccccc2-3)cc(OC)c1OC | n | n | n | n | n | x
COc1cc(OC)c(-n2cc(-c3ccc(OC)c(OC)c3)[nH]c2=S)cc1Cl | n | x | n | n | n | x
COCCNC(=S)N(Cc1cc2cc(C)ccc2n2nnnc12)C1CCCC1 | 54.0 | n | n | n | n | 22.5
COc1ccc(CNC(=O)COC(=O)c2cc(-c3ccc(Cl)s3)nc3ccccc23)cc1 | 121 | n | n | n | n | 61
O=C(CSc1nc2ccccc2c(=O)n1-c1ccc(F)cc1)Nc1ccc(Cl)c(S(=O)(=O)N2CCOCC2)c1 | 63 | n | n | n | n | 33 | RORg counter=n
Cc1ccc(OCCNC(=O)CCc2nc3sc4c(c3c(=O)[nH]2)CCCC4)cc1 | 20 | n | n | n | n | n
Cn1c(SCC(=O)NC2CCCCC2)nnc1-c1cc2cc(Cl)ccc2o1 | 100.5 | n | n | n | n | 26.6
COc1cc(OC)cc(-c2oc(=O)c3cc(OC)c(OC)cc3c2C#CCCCO)c1 | 32 | n | n | n | n | n
CC1CN(C(=O)c2cccc(S(=O)(=O)N3CCN(c4ccc(F)cc4)CC3)c2)CC(C)O1 (stereo not given) | n | n | n | n | n | x
COc1ccc(-c2cc(C(=O)NCc3cccc(Cl)c3)[nH]n2)c(C)c1 | n | x | n | n | n | x
COc1ccc(-n2nc(C(=O)NCC(=O)Nc3cc(Cl)c(OC)cc3OC)c3ccccc3c2=O)cc1 | 53 | n | n | n | n | 50 | RORg counter=n
COc1ccccc1CNc1nc(Nc2cccc(-c3cnco3)c2)c2sccc2n1 | n | x | n | n | n | x
CN(C)c1ccc2nc3c(=O)[nH]c(=O)nc-3n(CC(O)C(O)C(O)CO)c2c1 (stereo not given) | 33 | n | n | n | n | 37 | RORg counter=n
COc1ccc(C(=O)Nc2ccc(N3CCN(c4ccc(OC)cc4)CC3)c(C#N)c2)cc1 | 84.1 | n | n | n | n | 55.8
CC1CCCCC1NC(=O)CSc1nnc(C(F)(F)F)n1C (stereo not given) | n | x | n | n | n | x
CCCCN(C(=O)c1ccc(-c2ccc(Cl)cc2)o1)c1c(N)n(CC(C)C)c(=O)[nH]c1=O | 18 | n | n | n | n | n
Cc1ccc(C)c(NC(=O)CSc2nc(C)cc(C)c2C#N)c1 | 38.0 | n | n | n | n | 25.2
SMILES | Rev-erbA mod | NR2E3 ag-1 | rCAG binder | NR2E3 ag-2 | PG9 binder | Rev-erbA confirm | others
Cc1ccc(S(=O)(=O)Nc2ccc(N3CCCCC3)cc2)cc1 | n | n | n | n | n | x
CC(=O)c1nn(-c2ccccc2)cc1C(=O)c1cccc(Br)c1 | n | n | n | n | n | x
CSc1ncccc1C(=O)OCC(=O)c1ccc2c(c1)NC(=O)CO2 | 40 | n | n | n | n | n
CCn1cc(CN(C)S(=O)(=O)c2cccc([N+](=O)[O-])c2)cn1 | n | n | n | n | n | x
O=c1c2ccccc2ncn1-c1ccc(Cl)c(Cl)c1 | 30 | n | n | n | n | 37 | RORg counter=n
COc1ccc(-c2cc(-c3ccccc3)nc(SCC(=O)Nc3nccs3)c2C#N)cc1 | 78 | n | n | n | n | 61 | RORg counter=n
Nc1c(S(=O)(=O)c2ccccc2)c2nc3ccccc3nc2n1CCN1CCOCC1 | n | n | n | n | n | x
O=C(c1ccccc1)c1nn(-c2cccc(Cl)c2)c2nc(-c3ccccc3)cc(=O)n12 | 24 | n | n | n | n | n
